In ChEMBL document CHEMBL4024801, “Synthesis and Structure-Activity Relationship (SAR) Studies of Novel Pyrazolopyridine Derivatives as Inhibitors of Enterovirus Replication” (J Med Chem, 2018):

Experiments:
Assay type in all cases: functional, cell-based
Enterovirus A71 = experiment: Antiviral activity against Enterovirus A71 infected in monkey LLC-MK2 cells assessed as protection against virus-induced cytopathic effect after 3 to 4 days by crystal violet staining-based spectrophotometric method; settings: Enterovirus A
How it was run: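 EV-A71 was tested in LLC-MK2 cells grown in DMEM with 10% FBS, penicillin, streptomycin and glutamine, at a low MOI preset to give full CPE in 3–4 days. Compound was dissolved in DMSO and diluted 2-fold, in triplicate. Cells were fixed with formaldehyde when control CPE was maximal, then stained with crystal violet and read at OD590. EC50 came from a 7-point four-parameter or sigmoidal fit.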

Coxsackievirus B3 = experiment: Antiviral activity against Coxsackievirus B3 infected in human HeLa-RW cells assessed as protection against virus-induced cytopathic effect after 3 to 4 days by crystal violet staining-based spectrophotometric method; settings: Enterovirus B
How it was run: (§1)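 HeLa-RW cells grown in DMEM with penicillin, streptomycin, glutamine and 10% FBS. They were infected at a low MOI pre-set to give full CPE in 3-4 days. Compound in DMSO was added as serial 2-fold dilutions (7 points), each in triplicate. When control CPE was maximal, cells were fixed with 4% formaldehyde, stained with 0.25% crystal violet and read at OD590. EC50 came from a four-parameter or sigmoidal fit.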

Poliovirus 1 = experiment: Antiviral activity against Poliovirus 1 infected in human HeLa-RW cells assessed as protection against virus-induced cytopathic effect after 3 to 4 days by crystal violet staining-based spectrophotometric method; settings: Enterovirus C; how it was run: as §1
Poliovirus 3 = experiment: Antiviral activity against Poliovirus 3 infected in human HeLa-RW cells assessed as protection against virus-induced cytopathic effect after 3 to 4 days by crystal violet staining-based spectrophotometric method; settings: Enterovirus C; how it was run: as §1

Measured: EC50

CC(C)n1ncc2c(-c3nc4ccc(F)cc4o3)cc(-c3cccs3)nc21
> 10 µM: all assays above

CC(C)n1ncc2c(C(=N)Nc3cccnc3)cc(-c3cccs3)nc21
> 10 µM: all assays above

CC(C)n1ncc2c(C(=O)Nc3ccc(C(F)(F)F)cc3)cc(-c3cccs3)nc21
> 25 µM: all assays above

CC(C)n1ncc2c(NS(=O)(=O)c3ccc(F)cc3)cc(-c3cccs3)nc21
> 10 µM: all assays above

CC(C)n1ncc2c(C(=S)Nc3ccc(F)cc3)cc(-c3cccs3)nc21
> 10 µM: all assays above

CC(C)n1ncc2c(C(=O)Nc3ccccc3F)cc(-c3nccs3)nc21
> 10 µM: all assays above

CC(C)n1ncc2c(S(=O)(=O)Nc3ccc(F)cc3)cc(-c3cccs3)nc21
> 10 µM: all assays above

CC(C)n1ncc2c(NC(=O)c3cc(-c4cccs4)nc4c3cnn4C(C)C)cc(-c3cccs3)nc21
> 10 µM: all assays above

CC(C)n1ncc2c(C(=O)N(C)c3ccccn3)cc(-c3cccs3)nc21
> 25 µM: Coxsackievirus B3
> 10 µM: all other assays above

CC(C)n1ncc2c(C(=N)Nc3ccc(F)cc3)cc(-c3cccs3)nc21
> 10 µM: all assays above

CC(C)n1cnc2c(C(=O)Nc3ccc(F)cc3)cc(-c3cccs3)nc21
> 10 µM: all assays above

CC(C)n1ncc2c(C(=O)Nc3ccccc3C(F)(F)F)cc(-c3cccs3)nc21
> 10 µM: all assays above

CC(C)n1ncc2c(C(=O)Nc3ccc(F)cc3)nc(-c3cccs3)nc21
> 10 µM: all assays above

CC(C)n1ncc2c(C(=O)Nc3ccccc3F)cc(-c3cnco3)nc21
> 10 µM: all assays above

CC(C)n1ccc2c(C(=O)Nc3ccncc3)cc(-c3cccs3)nc21
> 10 µM: all assays above

CC(C)n1ncc2c(C(=O)Nc3ccncc3)cc(-c3ccsc3)nc21
> 10 µM: all assays above

CC(C)n1nnc2c(C(=O)Nc3ccc(F)cc3)cc(-c3cccs3)nc21
> 10 µM: all assays above

CC(C)n1ncc2c(C(=O)Nc3cccc(S(N)(=O)=O)c3)cc(C3CC3)nc21
> 10 µM: all assays above

CC(C)n1ncc2c(C(=O)Nc3cc(F)cc(F)c3)cc(-c3cccs3)nc21
> 10 µM: all assays above

CC(C)n1ncc2c(C(=O)Nc3ccc(F)cc3Br)cc(-c3cccs3)nc21
> 10 µM: all assays above

CC(C)n1ncc2c(C(=O)Nc3ccc(S(N)(=O)=O)cc3)cc(-c3cccs3)nc21
> 10 µM: all assays above
